From ChEMBL document CHEMBL1275521, “Fluoroquinolone enhances the mutation frequency for meropenem-selected carbapenem resistance in Pseudomonas aeruginosa, but use of the high-potency drug doripenem inhibits mutant formation” (2008)
In brackets after ≈: the same amount, converted by molar mass.

Key:
Pseudomonas aeruginosa [1] = experiment: Antimicrobial activity against wild-type Pseudomonas aeruginosa GP61 after 18 hrs by agar dilution method; assay type: functional
In short: (§1)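 MICs by agar dilution following CLSI guidelines; plates incubated 18 h at 37°C.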

Pseudomonas aeruginosa [2] = experiment: Antimicrobial activity against Pseudomonas aeruginosa GP62KT41 harboring oprD gene after 18 hrs by agar dilution method; assay type: functional
In short: (§2)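 Carbapenem-resistant mutants were isolated on carbapenem-containing AB3 agar after 10^6-fold dilution and broth culture, with or without ciprofloxacin or ofloxacin. Randomly picked colonies were checked for MIC by agar dilution following CLSI guidelines, with 18 h incubation at 37°C. PAO1KTL and PAO1KTS came from meropenem selection without fluoroquinolone.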

Pseudomonas aeruginosa [3] = experiment: Antimicrobial activity against wild-type Pseudomonas aeruginosa GP62 after 18 hrs by agar dilution method; assay type: functional; in short: as §1
Pseudomonas aeruginosa [4] = experiment: Antimicrobial activity against Pseudomonas aeruginosa GP37KT31 harboring oprD gene after 18 hrs by agar dilution method; assay type: functional; in short: as §2
Pseudomonas aeruginosa [5] = experiment: Antimicrobial activity against wild-type Pseudomonas aeruginosa GP37 after 18 hrs by agar dilution method; assay type: functional; in short: as §1
Pseudomonas aeruginosa [6] = experiment: Antimicrobial activity against Pseudomonas aeruginosa GP20KT21 harboring oprD gene after 18 hrs by agar dilution method; assay type: functional; in short: as §2
Pseudomonas aeruginosa [7] = experiment: Antimicrobial activity against wild-type Pseudomonas aeruginosa GP20 after 18 hrs by agar dilution method; assay type: functional; in short: as §1
Pseudomonas aeruginosa [8] = experiment: Antimicrobial activity against Pseudomonas aeruginosa GP4KT111 harboring oprD,mexAB-oprM gene after 18 hrs by agar dilution method; assay type: functional
Pseudomonas aeruginosa [9] = experiment: Antimicrobial activity against wild-type Pseudomonas aeruginosa GP4 after 18 hrs by agar dilution method; assay type: functional; in short: as §1
Pseudomonas aeruginosa [10] = experiment: Antimicrobial activity against Pseudomonas aeruginosa PAO1 SO20 harboring mexAB-oprM gene after 18 hrs by agar dilution method; assay type: functional
Pseudomonas aeruginosa [11] = experiment: Antimicrobial activity against Pseudomonas aeruginosa PAO1 IPM46 harboring oprD gene after 18 hrs by agar dilution method; assay type: functional
Pseudomonas aeruginosa [12] = experiment: Antimicrobial activity against Pseudomonas aeruginosa PAO1 KTS harboring mexAB-oprM gene after 18 hrs by agar dilution method; assay type: functional; in short: as §2
Pseudomonas aeruginosa [13] = experiment: Antimicrobial activity against Pseudomonas aeruginosa PAO1 KTL1 harboring oprD, mexAB-oprM gene after 18 hrs by agar dilution method; assay type: functional
Pseudomonas aeruginosa [14] = experiment: Antimicrobial activity against Pseudomonas aeruginosa PAO1 after 18 hrs by agar dilution method; assay type: functional; in short: as §1
Pseudomonas aeruginosa [15] = experiment: Antimicrobial activity against Pseudomonas aeruginosa PAO1 KTL harboring oprD gene after 18 hrs by agar dilution method; assay type: functional; in short: as §2
Pseudomonas aeruginosa [16] = experiment: Antimicrobial activity against Pseudomonas aeruginosa GP61KT51 harboring oprD,mexAB-oprM gene after 18 hrs by agar dilution method; assay type: functional
Pseudomonas aeruginosa [17] = experiment: Antimicrobial activity against Pseudomonas aeruginosa GP4KT11 harboring oprD gene after 18 hrs by agar dilution method; conditions: GP4KT11, 18 h
Pseudomonas aeruginosa [18] = experiment: Antimicrobial activity against Pseudomonas aeruginosa GP4KT111 harboring oprD gene after 18 hrs by agar dilution method; assay type: functional; conditions: GP4KT11

Compound	MIC (Pseudomonas aeruginosa [1]; GP61, 18 h) [µg/mL]	MIC (Pseudomonas aeruginosa [2]; GP62KT41, 18 h) [µg/mL]	MIC (Pseudomonas aeruginosa [3]; GP62, 18 h) [µg/mL]	MIC (Pseudomonas aeruginosa [4]; GP37KT31, 18 h) [µg/mL]	MIC (Pseudomonas aeruginosa [5]; GP37, 18 h) [µg/mL]	MIC (Pseudomonas aeruginosa [6]; GP20KT21, 18 h) [µg/mL]	MIC (Pseudomonas aeruginosa [7]; GP20, 18 h) [µg/mL]	MIC (Pseudomonas aeruginosa [8]; GP4KT111, 18 h) [µg/mL]	MIC (Pseudomonas aeruginosa [9]; GP4, 18 h) [µg/mL]	MIC (Pseudomonas aeruginosa [10]; PAO1 SO20, 18 h) [µg/mL]	MIC (Pseudomonas aeruginosa [11]; PAO1 IPM46, 18 h) [µg/mL]	MIC (Pseudomonas aeruginosa [12]) [µg/mL]	MIC (Pseudomonas aeruginosa [13]; PAO1 KTL1, 18 h) [µg/mL]	MIC (Pseudomonas aeruginosa [14]; PAO1, 18 h) [µg/mL]	MIC (Pseudomonas aeruginosa [15]) [µg/mL]	MIC (Pseudomonas aeruginosa [16]; GP61KT51, 18 h) [µg/mL]	MIC (Pseudomonas aeruginosa [17]) [µg/mL]	further results
CC(C)(O/N=C(\C(=O)N[C@@H]1C(=O)N2C(C(=O)[O-])=C(C[n+]3ccccc3)CS[C@H]12)c1csc(N)n1)C(=O)O [CEFTAZIDIME]	3.1 (≈ 5.67 µM)	1.6 (≈ 2.93 µM)	1.6 (≈ 2.93 µM)	1.6 (≈ 2.93 µM)	1.6 (≈ 2.93 µM)	1.6 (≈ 2.93 µM)	1.6 (≈ 2.93 µM)	6.3 (≈ 11.5 µM)	1.6 (≈ 2.93 µM)	6.3 (≈ 11.5 µM)	1.6 (≈ 2.93 µM)	6.3 (≈ 11.5 µM)	6.3 (≈ 11.5 µM)	1.6 (≈ 2.93 µM)	1.6 (≈ 2.93 µM)	12.5 (≈ 22.9 µM)	1.6 (≈ 2.93 µM)	–
O=C(O)c1cn(C2CC2)c2cc(N3CCNCC3)c(F)cc2c1=O [CIPROFLOXACIN]	0.2 (≈ 0.604 µM)	0.2 (≈ 0.604 µM)	0.2 (≈ 0.604 µM)	0.2 (≈ 0.604 µM)	0.2 (≈ 0.604 µM)	0.2 (≈ 0.604 µM)	0.2 (≈ 0.604 µM)	0.8 (≈ 2.41 µM)	0.2 (≈ 0.604 µM)	0.8 (≈ 2.41 µM)	0.2 (≈ 0.604 µM)	0.8 (≈ 2.41 µM)	0.8 (≈ 2.41 µM)	0.2 (≈ 0.604 µM)	0.2 (≈ 0.604 µM)	0.8 (≈ 2.41 µM)	0.2 (≈ 0.604 µM)	–
C[C@@H](O)[C@H]1C(=O)N2C(C(=O)O)=C(S[C@@H]3CN[C@H](CNS(N)(=O)=O)C3)[C@H](C)[C@H]12 [DORIPENEM]	0.8 (≈ 1.9 µM)	0.8 (≈ 1.9 µM)	0.1 (≈ 0.238 µM)	1.6 (≈ 3.8 µM)	0.2 (≈ 0.476 µM)	1.6 (≈ 3.8 µM)	0.2 (≈ 0.476 µM)	3.1 (≈ 7.37 µM)	0.2 (≈ 0.476 µM)	0.4 (≈ 0.951 µM)	0.8 (≈ 1.9 µM)	0.4 (≈ 0.951 µM)	1.6 (≈ 3.8 µM)	0.2 (≈ 0.476 µM)	0.8 (≈ 1.9 µM)	1.6 (≈ 3.8 µM)	1.6 (≈ 3.8 µM)	–
C[C@@H](O)[C@H]1C(=O)N2C(C(=O)O)=C(SCCNC=N)C[C@H]12 [IMIPENEM ANHYDROUS]	6.3 (≈ 21 µM)	12.5 (≈ 41.8 µM)	0.8 (≈ 2.67 µM)	12.5 (≈ 41.8 µM)	0.8 (≈ 2.67 µM)	12.5 (≈ 41.8 µM)	0.8 (≈ 2.67 µM)	12.5 (≈ 41.8 µM)	0.8 (≈ 2.67 µM)	0.8 (≈ 2.67 µM)	12.5 (≈ 41.8 µM)	0.8 (≈ 2.67 µM)	12.5 (≈ 41.8 µM)	0.8 (≈ 2.67 µM)	12.5 (≈ 41.8 µM)	6.3 (≈ 21 µM)	12.5 (≈ 41.8 µM)	–
C[C@@H](O)[C@H]1C(=O)N2C(C(=O)O)=C(S[C@@H]3CN[C@H](C(=O)N(C)C)C3)[C@H](C)[C@H]12 [MEROPENEM]	1.6 (≈ 4.17 µM)	3.1 (≈ 8.08 µM)	0.2 (≈ 0.522 µM)	3.1 (≈ 8.08 µM)	0.2 (≈ 0.522 µM)	3.1 (≈ 8.08 µM)	0.2 (≈ 0.522 µM)	12.5 (≈ 32.6 µM)	0.2 (≈ 0.522 µM)	1.6 (≈ 4.17 µM)	1.6 (≈ 4.17 µM)	1.6 (≈ 4.17 µM)	6.3 (≈ 16.4 µM)	0.2 (≈ 0.522 µM)	1.6 (≈ 4.17 µM)	6.3 (≈ 16.4 µM)	3.1 (≈ 8.08 µM)	–
CC1COc2c(N3CCN(C)CC3)c(F)cc3c(=O)c(C(=O)O)cn1c23 (stereo unspecified) [OFLOXACIN]	1.6 (≈ 4.43 µM)	1.6 (≈ 4.43 µM)	1.6 (≈ 4.43 µM)	1.6 (≈ 4.43 µM)	1.6 (≈ 4.43 µM)	1.6 (≈ 4.43 µM)	1.6 (≈ 4.43 µM)	6.3 (≈ 17.4 µM)	1.6 (≈ 4.43 µM)	3.1 (≈ 8.58 µM)	0.8 (≈ 2.21 µM)	3.1 (≈ 8.58 µM)	3.1 (≈ 8.58 µM)	0.8 (≈ 2.21 µM)	0.8 (≈ 2.21 µM)	6.3 (≈ 17.4 µM)	1.6 (≈ 4.43 µM)	–
CCN1CCN(C(=O)N[C@@H](C(=O)N[C@@H]2C(=O)N3[C@@H]2SC(C)(C)[C@@H]3C(=O)O)c2ccccc2)C(=O)C1=O [PIPERACILLIN]	3.1 (≈ 5.99 µM)	100 (≈ 193 µM)	100 (≈ 193 µM)	100 (≈ 193 µM)	100 (≈ 193 µM)	100 (≈ 193 µM)	100 (≈ 193 µM)	200 (≈ 386 µM)	100 (≈ 193 µM)	12.5 (≈ 24.2 µM)	3.1 (≈ 5.99 µM)	12.5 (≈ 24.2 µM)	12.5 (≈ 24.2 µM)	3.1 (≈ 5.99 µM)	3.1 (≈ 5.99 µM)	12.5 (≈ 24.2 µM)	100 (≈ 193 µM)	–
GENTAMICIN	–	–	–	–	–	–	–	–	–	–	–	1.6	–	–	1.6	–	–	MIC (Pseudomonas aeruginosa [1]): 1.6 µg/mL; MIC (Pseudomonas aeruginosa [2]): 1.6 µg/mL; MIC (Pseudomonas aeruginosa [3]): 1.6 µg/mL; MIC (Pseudomonas aeruginosa [4]): 100 µg/mL; MIC (Pseudomonas aeruginosa [5]): 100 µg/mL; MIC (Pseudomonas aeruginosa [6]): 3.1 µg/mL; MIC (Pseudomonas aeruginosa [7]): 3.1 µg/mL; MIC (Pseudomonas aeruginosa [8]): 100 µg/mL; MIC (Pseudomonas aeruginosa [18]): 100 µg/mL; MIC (Pseudomonas aeruginosa [9]): 100 µg/mL; MIC (Pseudomonas aeruginosa [10]): 1.6 µg/mL; MIC (Pseudomonas aeruginosa [11]): 1.6 µg/mL; MIC (Pseudomonas aeruginosa [13]): 1.6 µg/mL; MIC (Pseudomonas aeruginosa [14]): 1.6 µg/mL; MIC (Pseudomonas aeruginosa [16]): 1.6 µg/mL
